Assay results taken from ChEMBL document CHEMBL4316593 (Eur J Med Chem, 2019).
Calls of active or inactive are those of the source. The rule behind the calls is not given here.

Test system: U-87 MG
Assay: Cytotoxicity against human U87 cells assessed as reduction in cell proliferation at 100 uM measured after 48 hrs by trypan blue dye-based cell counting analysis
Format: functional
Settings: U-87MG ATCC
Outline: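 Trypan blue viability assay. U87 (MEM, 10% FBS) or LN229 (DMEM, 5% FBS) cells were treated for 48hrs. Screening used 100 μM; the dose-response used 100, 75, 50, 25 and 10 μM. Cells were pelleted at 1200 rpm and live/dead cells counted by automated counter. Mortality % was taken relative to the DMSO control, and IC₅₀ derived from the dose-response curve. Cisplatin served as positive control.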

For CC(=O)/C(=N\Nc1ccc([N+](=O)[O-])cc1O)C(=O)c1ccccc1, the Activity was “Active”.
CC(=O)/C(=N\Nc1cc(S(=O)(=O)O)cc(S(=O)(=O)O)c1O)C(=O)c1ccccc1 was tested, and the Activity was “inactive”.
